Calls of active or inactive are those of the source. No cut-off for these calls is given here.
Legend:
Mus musculus [1] = organism: Mus musculus; experiment: Inhibition of Hedgehog signaling pathway in mouse C3H10T1/2 cells assessed as reduction in oxysterol-induced Gli1 mRNA expression at 2.5 uM after 24 hrs by q-PCR analysis relative to oxysterol alone; type: cell-based
Procedure, shortened: (§1)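 Gli1 transcription was induced in C3H10T1/2 cells by co-treating with 20(S)-OHC and 22(S)-OHC (5 µM each) plus analogue for 24 h. Gli1 mRNA was quantified by qPCR and expressed as % of the oxysterol-only control (set to 100%). Data are mean ± SEM of at least two separate experiments run in triplicate.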

[2] = Inhibition of Hedgehog signaling pathway in mouse C3H10T1/2 cells assessed as reduction in oxysterol-induced Gli1 mRNA expression after 24 hrs by q-PCR analysis; type: cell-based; conditions: C3H 10T1/2, 24 h
[3] = biological target: T1, Vitamin D3 receptor (Mus musculus) (UniProt P48281); experiment: Activation of VDR in mouse C3H10T1/2 cells assessed as change in Cyp24A1 mRNA expression at 2.5 uM after 24 hrs by q-PCR analysis relative to control; type: cell-based
T1 sequence (whole entry): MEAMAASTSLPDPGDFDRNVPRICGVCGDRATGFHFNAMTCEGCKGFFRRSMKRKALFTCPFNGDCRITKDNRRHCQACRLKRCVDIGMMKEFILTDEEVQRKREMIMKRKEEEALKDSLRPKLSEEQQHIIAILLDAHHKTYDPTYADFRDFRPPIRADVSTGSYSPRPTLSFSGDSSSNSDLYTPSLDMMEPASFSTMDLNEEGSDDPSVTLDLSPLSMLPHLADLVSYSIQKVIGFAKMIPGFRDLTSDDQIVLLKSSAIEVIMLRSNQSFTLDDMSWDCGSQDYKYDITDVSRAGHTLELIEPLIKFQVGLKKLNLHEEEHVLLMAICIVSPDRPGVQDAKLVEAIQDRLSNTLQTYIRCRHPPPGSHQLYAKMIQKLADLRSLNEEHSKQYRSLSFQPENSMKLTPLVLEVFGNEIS

[4] = Inhibition of Hedgehog signaling pathway in mouse ASZ001 cells assessed as reduction in […] Gli1 mRNA expression after 48 hrs by q-PCR analysis; type: cell-based; conditions: ASZ001, 48 h
[5] = biological target: T1, Vitamin D3 receptor (Mus musculus); experiment: Activation of VDR in mouse ASZ001 cells assessed as change in Cyp24A1 mRNA expression at 1 uM after 48 hrs by q-PCR analysis relative to control; type: cell-based
Vitamin D3 receptor = biological target: T2, Vitamin D3 receptor (Mus musculus, UniProt P48281); experiment: Activation of VDR in mouse ASZ001 cells assessed as change in Cyp24A1 mRNA expression after 48 hrs by q-PCR analysis; type: cell-based
T2 sequence (P48281 whole entry): T1 sequence (whole entry)
Procedure, shortened: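 In ASZ001 cells, full dose-response Cyp24A1 mRNA measurement by qPCR was done relative to DMSO control (1.0). EC50 values are mean ± SEM of at least two separate experiments performed in triplicate.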

Mus musculus [6] = organism: Mus musculus; experiment: Inhibition of Hedgehog signaling pathway in mouse C3H10T1/2 cells assessed as reduction in oxysterol-induced Gli1 mRNA expression at 1 uM after 24 hrs by q-PCR analysis relative to oxysterol alone; type: cell-based; set-up: scale not given: the % may be the effect or the level left; procedure, shortened: as §1
[7] = biological target: T1, Vitamin D3 receptor (Mus musculus); experiment: Activation of VDR in mouse C3H10T1/2 cells assessed as change in Cyp24A1 mRNA expression at 5 uM after 24 hrs by q-PCR analysis relative to control; type: cell-based
Medulloblastoma cell = experiment: Antiproliferative activity against medulloblastoma cells derived from conditional patched knockout mouse after 48 hrs by [3H]-thymidine incorporation assay; type: functional
Procedure, shortened: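 Primary tumour cells from Math1-Cre;Ptc fl/fl medulloblastoma were isolated and cultured in vitro, then incubated with analogue for 48 h in a proliferation assay. GI50 is mean ± SEM of at least two separate experiments performed in triplicate.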

[8] = Half life in rat liver homogenates; type: ADME, tissue-based
Mus musculus [9] = organism: Mus musculus; experiment: Inhibition of Hedgehog signaling pathway in VDR-deficient mouse C3H10T1/2 cells assessed as reduction in oxysterol-induced Gli1 mRNA expression at 1 uM after 24 hrs by q-PCR analysis
Mus musculus [10] = organism: Mus musculus; experiment: Inhibition of Hedgehog signaling pathway in Sufu-deficient mouse C3H10T1/2 cells assessed as reduction in oxysterol-induced Gli1 mRNA expression at 1 uM after 24 hrs by q-PCR analysis
Mus musculus [11] = organism: Mus musculus; experiment: Inhibition of Hedgehog signaling pathway in VDR-deficient mouse C3H10T1/2 cells assessed as change in CYP24A1 mRNA expression at 1 uM after 24 hrs by q-PCR analysis; set-up: scale not given: the % may be the effect or the level left
Mus musculus [12] = organism: Mus musculus; experiment: Inhibition of Hedgehog signaling pathway in Sufu-deficient mouse C3H10T1/2 cells assessed as change in CYP24A1 mRNA expression at 1 uM after 24 hrs by q-PCR analysis; set-up: scale not given: the % may be the effect or the level left

Row | Compound | % Gli1 activity (Mus musculus [1]) | IC50 [2] | Activity [3] | IC50 [4] | Activity [5] | EC50 (Vitamin D3 receptor) | Activity (Mus musculus [6]) | Activity [7] | GI50 (Medulloblastoma cell) | half-life [8] | inhibition (Mus musculus [9]) | inhibition (Mus musculus [10]) | Activity (Mus musculus [11]) | Activity (Mus musculus [12])
1 | C=C1CC[C@H](O)C/C1=C/C=C1\CCC[C@]2(C)[C@@H]([C@H](C)CCCC(C)(C)O)CC[C@@H]12 [CALCIFEDIOL ANHYDROUS] | 9.2% | 400 nM | > 30000% | 500 nM | 11000% | 600 nM |  |  |  |  |  |  |  | 
2 | C=C1/C(=C\C=C2/CCC[C@]3(C)[C@@H]([C@H](C)CCCC(C)(C)O)CC[C@@H]23)C[C@@H](O)C[C@@H]1O [CALCITRIOL] |  |  |  |  | > 30000% |  | 30% | > 30000% | 1400 nM | > 120 min | inactive | inactive | 530% | 590%
